Assay results reported in ChEMBL document CHEMBL4049451, “Exploring the Role of N6-Substituents in Potent Dual Acting 5'-C-Ethyltetrazolyladenosine Derivatives: Synthesis, Binding, Functional Assays, and Antinociceptive Effects in Mice ∇” (J Med Chem, 2017).

Key:
Adenosine receptor A3 [1] = target: T1, Adenosine receptor A3 (Rattus norvegicus, UniProt P28647); assay: Displacement of [3H]NECA from recombinant rat adenosine A3 receptor expressed in CHO cell membranes after 3 hrs by microbeta scintillation counting
T1 sequence (P28647 whole entry): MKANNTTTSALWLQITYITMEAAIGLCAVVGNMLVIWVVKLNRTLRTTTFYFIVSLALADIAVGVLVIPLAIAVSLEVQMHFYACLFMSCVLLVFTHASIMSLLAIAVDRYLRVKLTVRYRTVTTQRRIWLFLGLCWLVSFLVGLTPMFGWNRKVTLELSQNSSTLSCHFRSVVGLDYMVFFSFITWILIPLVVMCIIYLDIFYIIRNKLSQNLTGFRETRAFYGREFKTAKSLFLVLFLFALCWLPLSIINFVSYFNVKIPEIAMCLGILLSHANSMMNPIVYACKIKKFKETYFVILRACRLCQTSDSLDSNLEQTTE
In short: (§1)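 CHO membranes with stable human A1, A2A, A3 or rat A3 (1000g then 100 000g spin, stored -80 °C). Competition: hA1 1 nM [3H]CCPA, nonspecific with 1 mM theophylline; hA2A 10 nM [3H]NECA; hA3 1 nM [3H]HEMADO; rA3 30 nM [3H]NECA; latter three nonspecific with 100 μM R-PIA.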

Adenosine receptor A2b = target: T2, Adenosine receptor A2b (Homo sapiens, UniProt P29275); assay: Agonist activity at recombinant human adenosine A2B receptor expressed in CHO cell membranes assessed as stimulation of adenylyl cyclase activity by [alpha-32P]ATP assay; type: functional, cell-based
T2 sequence (P29275 whole entry): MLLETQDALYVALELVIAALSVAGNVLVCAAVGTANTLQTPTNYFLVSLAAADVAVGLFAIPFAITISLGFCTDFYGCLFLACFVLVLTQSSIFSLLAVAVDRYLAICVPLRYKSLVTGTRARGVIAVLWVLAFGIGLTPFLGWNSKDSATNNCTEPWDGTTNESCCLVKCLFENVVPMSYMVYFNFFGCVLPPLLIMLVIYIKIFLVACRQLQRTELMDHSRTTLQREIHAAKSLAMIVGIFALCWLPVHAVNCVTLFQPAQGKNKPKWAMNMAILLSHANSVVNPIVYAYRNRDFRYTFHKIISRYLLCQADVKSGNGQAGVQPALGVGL
In short: (§2)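 hA2A or hA2B in CHO cell membranes (one high-speed spin, pellet in 50 mM Tris/HCl pH 7.4, used immediately); agonist stimulation of adenylyl cyclase gives EC50; partial agonism judged as efficacy against 100 μM NECA as full agonist. Geometric means, 95% confidence intervals, n = 3.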

Adenosine receptor A2a [2] = target: T3, Adenosine receptor A2a (Homo sapiens, UniProt P29274); assay: Agonist activity at recombinant human adenosine A2A receptor expressed in CHO cell membranes assessed as stimulation of adenylyl cyclase activity by [alpha-32P]ATP assay; type: functional, cell-based; in short: as §2
T3 sequence (P29274 whole entry): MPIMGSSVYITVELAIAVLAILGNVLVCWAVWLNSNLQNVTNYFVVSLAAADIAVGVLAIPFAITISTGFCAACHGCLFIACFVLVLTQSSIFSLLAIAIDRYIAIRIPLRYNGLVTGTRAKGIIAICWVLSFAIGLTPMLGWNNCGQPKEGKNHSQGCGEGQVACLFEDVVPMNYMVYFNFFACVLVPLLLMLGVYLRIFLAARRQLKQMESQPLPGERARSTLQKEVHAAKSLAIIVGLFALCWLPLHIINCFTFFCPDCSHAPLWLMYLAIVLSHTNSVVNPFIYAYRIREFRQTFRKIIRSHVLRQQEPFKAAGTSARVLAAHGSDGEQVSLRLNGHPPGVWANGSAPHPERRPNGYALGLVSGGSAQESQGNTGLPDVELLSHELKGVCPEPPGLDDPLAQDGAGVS

[3] = target: Adenosine receptors; A1 & A3 (Homo sapiens) (UniProt P30542+P0DMS8); assay: Selectivity ratio of Ki for recombinant human adenosine A3 receptor expressed in CHO cell membranes to Ki for recombinant human adenosine A1 receptor expressed in CHO cell membranes; type: cell-based; in short: as §1
Adenosine receptor A1 [4] = target: T4, Adenosine receptor A1 (Homo sapiens, UniProt P30542); assay: Displacement of [3H]CCPA from recombinant human adenosine A1 receptor expressed in CHO cell membranes after 3 hrs by microbeta scintillation counting; in short: as §1
T4 sequence (P30542 whole entry): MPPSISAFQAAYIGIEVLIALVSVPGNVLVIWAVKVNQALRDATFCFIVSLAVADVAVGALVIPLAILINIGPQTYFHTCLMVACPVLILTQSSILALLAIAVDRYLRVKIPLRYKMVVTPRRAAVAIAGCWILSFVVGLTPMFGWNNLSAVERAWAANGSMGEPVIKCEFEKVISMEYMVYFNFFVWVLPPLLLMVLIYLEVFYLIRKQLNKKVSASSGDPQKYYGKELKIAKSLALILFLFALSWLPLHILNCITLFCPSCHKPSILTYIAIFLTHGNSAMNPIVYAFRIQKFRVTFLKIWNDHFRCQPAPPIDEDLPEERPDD

Homo sapiens [5] = organism: Homo sapiens; assay: Selectivity ratio of Ki for recombinant human adenosine A2A receptor expressed in CHO cell membranes to Ki for recombinant human adenosine A1 receptor expressed in CHO cell membranes; type: cell-based; in short: as §1
Adenosine receptor A2a [6] = target: T3, Adenosine receptor A2a; assay: Displacement of [3H]NECA from recombinant human adenosine A2A receptor expressed in CHO cell membranes after 3 hrs by microbeta scintillation counting; in short: as §1
Homo sapiens [7] = organism: Homo sapiens; assay: Selectivity ratio of Ki for recombinant human adenosine A2A receptor expressed in CHO cell membranes to Ki for recombinant human adenosine A3 receptor expressed in CHO cell membranes; type: cell-based; in short: as §1
[8] = Selectivity ratio of Ki for recombinant rat adenosine A3 receptor expressed in CHO cell membranes to Ki for recombinant human adenosine A3 receptor expressed in CHO cell membranes; type: cell-based; in short: as §1
Adenosine receptor A2a [9] = target: T3, Adenosine receptor A2a; assay: Agonist activity at recombinant human adenosine A2A receptor expressed in CHO cell membranes assessed as stimulation of adenylyl cyclase activity relative to NECA; type: functional, cell-based; in short: as §2
Adenosine receptor A1 [10] = target: T4, Adenosine receptor A1; assay: Agonist activity at recombinant human adenosine A1 receptor expressed in CHO cell membranes assessed as inhibition of forskolin-stimulated adenylyl cyclase activity after 10 mins in presence of [alpha-32P]ATP; type: functional, cell-based
In short: (§3)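 hA1 in CHO cell membranes (single high-speed spin, resuspended in 50 mM Tris/HCl pH 7.4, used immediately); agonist inhibition of forskolin-stimulated adenylyl cyclase; efficacy relative to CCPA as reference full agonist (100%). Geometric means with 95% confidence intervals, n = 3.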

[11] = target: T5, Adenosine receptor A2b (Homo sapiens) (UniProt P29275); assay: Agonist activity at recombinant human adenosine A2B receptor expressed in CHO cell membranes assessed as stimulation of adenylyl cyclase activity relative to NECA; type: functional, cell-based; in short: as §2
T5 sequence (whole entry): T2 sequence (P29275 whole entry)

[12] = target: T6, Adenosine receptor A1 (Homo sapiens) (UniProt P30542); assay: Agonist activity at recombinant human adenosine A1 receptor expressed in CHO cell membranes assessed as inhibition of forskolin-stimulated adenylyl cyclase activity after 10 mins relative to CCPA; type: functional, cell-based; in short: as §3
T6 sequence (whole entry): T4 sequence (P30542 whole entry)

Adenosine receptor A3 [13] = target: T7, Adenosine receptor A3 (Homo sapiens, UniProt P0DMS8); assay: Antagonist activity at recombinant human adenosine A3 receptor expressed in CHO cell membranes assessed as reversal of NECA-mediated inhibition of adenylyl cyclase activity after 10 mins by [alpha-32P]ATP assay; type: functional, cell-based
T7 sequence (P0DMS8 whole entry): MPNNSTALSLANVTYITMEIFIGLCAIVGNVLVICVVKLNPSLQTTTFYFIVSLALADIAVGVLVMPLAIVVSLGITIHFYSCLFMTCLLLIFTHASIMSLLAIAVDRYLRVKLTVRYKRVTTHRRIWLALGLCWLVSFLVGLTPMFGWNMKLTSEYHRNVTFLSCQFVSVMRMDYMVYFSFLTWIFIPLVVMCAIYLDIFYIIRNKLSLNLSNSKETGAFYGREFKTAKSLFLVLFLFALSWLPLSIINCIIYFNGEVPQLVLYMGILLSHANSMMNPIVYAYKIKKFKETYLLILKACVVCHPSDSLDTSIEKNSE

Adenosine receptor A3 [14] = target: T7, Adenosine receptor A3; assay: Displacement of [3H]HEMADO from recombinant human adenosine […] receptor expressed in CHO cell membranes after 3 hrs by microbeta scintillation counting; in short: as §1

Row | SMILES | Ki (Adenosine receptor A3 [1]) [µM] | EC50 (Adenosine receptor A2b) [µM] | EC50 (Adenosine receptor A2a [2]) [µM] | Ratio Ki [3] | Ki (Adenosine receptor A1 [4]) [µM] | Ratio Ki (Homo sapiens [5]) | Ki (Adenosine receptor A2a [6]) [µM] | Ratio Ki (Homo sapiens [7]) | Ratio Ki [8] | Efficacy (Adenosine receptor A2a [9]) [%] | EC50 (Adenosine receptor A1 [10]) [µM] | Efficacy [11] [%] | Efficacy [12] [%] | EC50 (Adenosine receptor A3 [13]) [µM] | Ki (Adenosine receptor A3 [14]) [µM]
1 | CCn1nnc([C@H]2O[C@@H](n3cnc4c(NCc5ccc(Cl)cc5F)ncnc43)C(O)C2O)n1 (single isomer, unassigned) | 0.0226 | 1.29 | 0.0407 | 1.09 | 0.00428 | 59 | 0.252 | 54 | 4.8 | > 90 | 0.23 | > 90 | > 90 | 0.0254 | 0.00467
2 | CCn1nnc([C@H]2O[C@@H](n3cnc4c(Nc5ccc(Cl)cc5F)ncnc43)[C@H](O)[C@@H]2O)n1 | 0.0214 | – | – | – | – | – | – | – | – | – | – | – | – | – | –
3 | CCn1nnc([C@H]2O[C@@H](n3cnc4c(NCc5cccc(Br)c5)ncnc43)C(O)C2O)n1 (single isomer, unassigned) | 0.00411 | 0.408 | 0.00446 | 0.4 | 0.00095 | 25 | 0.0245 | 61 | 10 | > 90 | 0.0451 | > 90 | > 90 | 0.00207 | 0.000393
4 | CCn1nnc([C@H]2O[C@@H](n3cnc4c(NC5CC5)nc(Cl)nc43)[C@H](O)[C@@H]2O)n1 | – | 0.677 | 0.0215 | 0.86 | 0.000538 | 509 to 510 | 0.274 | 596 | – | – | 0.00721 | – | – | 0.0141 | 0.000461
5 | CCn1nnc([C@H]2O[C@@H](n3cnc4c(NCC5CC5)nc(Cl)nc43)[C@H](O)[C@@H]2O)n1 | – | 1.96 | 0.0286 | 0.66 | 0.000454 | 725 | 0.329 | 1100 | – | > 90 | 0.00721 | > 90 | > 90 | 0.0144 | 0.000313
6 | CCn1nnc([C@H]2O[C@@H](n3cnc4c(NCc5ccc(Cl)cc5F)nc(Cl)nc43)[C@H](O)[C@@H]2O)n1 | – | > 30 | 0.0965 | 0.29 | 0.0176 | 50 | 0.881 | 170 | – | > 90 | 0.539 | > 90 | > 90 | 0.105 | 0.00517
7 | CCn1nnc([C@H]2O[C@@H](n3cnc4c(NCc5cccs5)nc(Cl)nc43)[C@H](O)[C@@H]2O)n1 | – | 2.14 | 0.0384 | 0.26 | 0.00602 | 47 | 0.286 | 180 | – | > 90 | 0.222 | > 90 | > 90 | 0.0447 | 0.00159
8 | CCn1nnc([C@H]2O[C@@H](n3cnc4c(NCc5cccc(Br)c5)nc(Cl)nc43)[C@H](O)[C@@H]2O)n1 | – | 1.65 | 0.0133 | 0.19 | 0.00179 | 32 | 0.0582 | 171 | – | > 90 | 0.0728 | > 90 | > 90 | 0.00964 | 0.000345
9 | CCn1nnc([C@H]2O[C@@H](n3cnc4c(N)nc(Cl)nc43)[C@H](O)[C@@H]2O)n1 | 0.212 | – | – | – | – | – | – | – | – | – | – | – | – | – | –
10 | CCn1nnc([C@H]2O[C@@H](n3cnc4c(NCc5ccco5)nc(Cl)nc43)[C@H](O)[C@@H]2O)n1 | – | 2.57 | 0.0602 | 0.17 | 0.00764 | 87 | 0.663 | 506 | – | > 90 | 0.341 | > 90 | > 90 | 0.0524 | 0.00131
11 | CCn1nnc([C@H]2O[C@@H](n3cnc4c(NCc5ccco5)ncnc43)C(O)C2O)n1 (single isomer, unassigned) | 0.0331 | 1.93 | 0.0543 | 0.45 | 0.0107 | 32 | 0.342 | 70 | 6.8 | > 90 | 0.552 | > 90 | > 90 | 0.125 | 0.00485
12 | CCn1nnc([C@H]2O[C@@H](n3cnc4c(N)ncnc43)[C@H](O)[C@@H]2O)n1 | 0.228 | – | – | – | – | – | – | – | – | – | – | – | – | – | –
13 | CCn1nnc([C@H]2O[C@@H](n3cnc4c(NCc5cccc(F)c5)nc(Cl)nc43)[C@H](O)[C@@H]2O)n1 | – | 2.23 | 0.0313 | 0.13 | 0.00604 | 40 | 0.242 | 299 | – | > 90 | 0.239 | > 90 | > 90 | 0.0315 | 0.000806
14 | CCn1nnc([C@H]2O[C@@H](n3cnc4c(NC)nc(Cl)nc43)[C@H](O)[C@@H]2O)n1 | 0.6 | – | – | – | – | – | – | – | – | – | – | – | – | – | –
15 | CCn1nnc([C@H]2O[C@@H](n3cnc4c(NCc5cccc(Cl)c5)nc(Cl)nc43)[C@H](O)[C@@H]2O)n1 | – | 2.39 | 0.016 | 0.14 | 0.00271 | 40 | 0.11 | 282 | – | > 90 | 0.116 | > 90 | > 90 | 0.00761 | 0.000387
